# M5 PAM: CHRM5 positive allosteric modulation; P08912; CHO-K1 hM5, Fluo-8 calcium, ACh EC20 PAM; 0% = ACh EC20, 100% = ACh EC100; activation, % at 3 µM; 360,000 compounds, 0.3% hits; AID 624038;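 active means activation above the run cutoff, the mean activation of all test compounds plus 3 SD, cut at about 18% in these data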
#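 Assay system: CHO-K1 hM5 cells / Incubation: Fluo-8 loading 80 min at 37 °C plus 30 min room temperature / Technique: Fluo-8 calcium dye fluorescence, kinetic read / Repeats: single replicate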
# M4 PAM: CHRM4 positive allosteric modulation; AID 624126; 360,000 compounds, 0.4% hits; P08173; CHO-K1 hM4/Gqi5, Fluo-8 calcium fluorescence, ACh EC20; 0% = ACh EC20, 100% = maximal ACh; activation, % at 3 µM;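 active means activation above its plate's cutoff, the mean activation of sample wells plus 3 SD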
# Target sequence (P08173 whole entry, looked up): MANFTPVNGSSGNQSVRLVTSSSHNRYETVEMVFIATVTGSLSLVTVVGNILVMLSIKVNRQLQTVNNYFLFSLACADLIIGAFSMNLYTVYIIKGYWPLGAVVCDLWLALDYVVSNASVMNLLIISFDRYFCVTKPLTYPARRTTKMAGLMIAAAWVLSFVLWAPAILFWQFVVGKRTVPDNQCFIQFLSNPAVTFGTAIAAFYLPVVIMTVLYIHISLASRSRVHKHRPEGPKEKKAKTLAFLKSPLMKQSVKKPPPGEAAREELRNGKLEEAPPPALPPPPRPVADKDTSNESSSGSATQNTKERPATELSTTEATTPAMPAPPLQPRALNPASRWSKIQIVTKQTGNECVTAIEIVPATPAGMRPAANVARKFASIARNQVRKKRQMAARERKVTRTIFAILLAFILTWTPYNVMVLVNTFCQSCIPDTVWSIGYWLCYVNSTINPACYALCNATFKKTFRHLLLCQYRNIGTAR
# CHRM4 agonist: agonists of human muscarinic M4 receptor (CHRM4). P08173. CHO-K1 hM4/Gqi5, Fluo-8 calcium fluorescence; vehicle 0%, full acetylcholine response 100%. activation, % at 3 µM. 360,000 compounds, 0.14% hits. AID 624127;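 active means activation above the run mean over all test wells plus 3 SD, cut at about 32% in these data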;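 further: peak over basal fluorescence ratio per well then scaled between controls; 0% = DMSO wells and 100% = acetylcholine at EC100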
# M4 antag: CHRM4 antagonism in calcium assay | 360,000 compounds, 0.73% hits | inhibition, % at 3 µM | CHO-hM4 cells, ACh EC80, Fluo-8 calcium fluorescence;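 active means inhibition above its plate's cutoff, the mean inhibition of sample wells plus 3 SD, cut at about 27% in these data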;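 further: 0% = acetylcholine EC80 with DMSO and 100% = DMSO without agonist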
# M5 antag: antagonists of human muscarinic M5 receptor (CHRM5); CHO-hM5 cells, Fluo-8 calcium fluorescence, ACh EC80; AID 624040; 360,000 compounds, 0.59% hits; P08912; inhibition, % at 3 µM;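 active means inhibition above a per-plate cutoff, the mean of that plate's test compounds plus 3 SD, cut at about 27% in these data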;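 further: 0% = acetylcholine EC80 with DMSO and 100% = DMSO without agonist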
# M5 ag: CHRM5 agonism in calcium assay; P08912; CHO-K1 hM5 cells, Fluo-8 calcium fluorescence; 0% DMSO wells, 100% maximal acetylcholine response; activation, % at 3 µM; 360,000 compounds, 0.19% hits; AID 624037;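 active means activation above the run's mean over test compounds plus 3 SD, cut at about 23% in these data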;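 further: signal is peak over basal fluorescence ratio across the kinetic read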
# The depositor's hits bear a star. Only some compounds are listed: those with a hit (about 1.8% of all), similar ones and a draw of the others.
SMILES,M5 PAM,M4 PAM,CHRM4 agonist,M4 antag,M5 antag,M5 ag
CN(C)C(=O)c1cc2c(c(-c3cccc(-c4ccccc4F)c3)n1)[C@@H](CCO)N(S(C)(=O)=O)C2,-7.5,5.7,1.3,-4.1,-3.4,0.9
CCCCOC(=O)CSc1nc2ccccc2o1,4.0,-6.0,-0.4,10.9,8.6,-1.6
C=CCc1c(C)nc2ccc(C(=O)OCC)cc2c1Cl,-3.8,-0.4,1.8,1.1,4.0,-1.4
Cc1occc1C(=O)N/N=C/c1ccc(N(C)C)cc1,20.1*,-1.4,0.6,-4.5,-14.9,4.2
O=C(Nc1ccccc1)c1ccc[nH]1,-0.1,-2.8,0.5,1.1,2.5,1.1
Cc1ccc(NC(=O)C2CCN(S(=O)(=O)c3ccc(N4CCCC4=O)cc3)CC2)cc1Cl,-15.0,-10.1,19.1,23.7,49.5*,1.6
COc1ccccc1CNC(=O)CCNS(=O)(=O)c1cc(Br)cnc1N,-0.2,4.1,3.5,4.2,5.2,-5.9
O=C(Nc1cccc([N+](=O)[O-])c1)Nc1ccc2c(c1)CCC2,-14.3,-5.0,18.1,0.5,35.1*,5.5
CC[C@@H](C(=O)[C@@H](C)[C@@H](O)[C@H](C)CCc1ccc(C)c(O)c1C(=O)O)[C@H]1O[C@](CC)([C@H]2CC[C@](O)(CC)[C@H](C)O2)C[C@@H]1C,-14.2,-11.1,71.7*,5.0,0.2,26.9*
COc1ccc(-c2ccc3c(c2)S(=O)(=O)c2cccc(C(=O)N4CCN(C5CCCCC5)CC4)c2C3=O)cc1OC,-31.8,-8.4,23.1,9.1,34.1*,5.8
CCc1c(C)nc(SCC(=O)c2cccs2)c(C#N)c1C,-4.8,79.6*,5.6,38.8*,1.2,0.7
Cc1nn(C)c(C(=O)Nc2c(C)nn(Cc3c(F)c(F)c(F)c(F)c3F)c2C)c1Br,6.1,-2.6,4.9,-16.9,-16.8,-0.8
Cc1ccccc1OCCn1cnc2c(N)ncnc21,-3.4,16.5*,4.6,2.2,4.4,3.3
COc1ccccc1NS(=O)(=O)c1cccc(NC(=O)Nc2ccccc2)c1,-18.3,-38.7,34.8*,60.5*,59.5*,12.6
Cc1ccc2c(c1)C(=O)C(=O)N2Cc1ccc(F)cc1,5.9,1.3,1.6,-2.2,14.3,21.1
Nc1c(-c2ccccc2)cnn1-c1cccc([N+](=O)[O-])c1,-17.4,-4.2,2.2,-4.5,7.2,-8.1
Cc1csc(SCC(=O)Nc2sc3c(c2C#N)CCC3)n1,4.9,3.5,-0.8,4.1,-3.3,0.2
COc1cccc(OC)c1OCCCc1c(C)n[nH]c1C,2.5,29.1*,1.4,4.5,-10.7,0.8
Cc1ccnc(Nc2nc(-c3ccccc3)cs2)c1,21.9*,-10.9,0.0,-4.1,-16.9,9.8
COc1cc(Cl)cc2c1Sc1ccccc1/C2=C/CCN(C)C,-29.3,-13.8,2.4,18.8,35.8*,-12.1
COc1ccc(/C=C(/C#N)C(=O)Nc2cc(C)ccc2C)cc1C(=O)O,1.2,29.0*,1.0,3.6,2.2,2.2
O=[N+]([O-])c1ccc(C=CC=Cc2ccccc2)cc1,-2.2,6.0,0.6,4.1,7.6,0.5
Brc1ccccc1OCCCCn1cnc2ccccc21,-22.7,-13.9,14.4,9.5,29.4*,6.2
O=C(c1ccccc1F)N1CCC2CC1c1cc(N3CCCCC3)ccc12 (stereo not given),-1.6,-8.4,4.1,1.9,-9.7,0.6
N#Cc1c(C(F)(F)F)cc(-c2ccco2)nc1SCc1ccccn1,-10.6,-8.3,55.7*,21.4,26.8,12.2
SMILES,M5 PAM,M4 PAM,CHRM4 agonist,M4 antag,M5 antag,M5 ag
COC(=O)c1sc(-c2ccccc2)cc1NC(=O)c1ccc(OC)cc1,9.0,24.1*,0.7,-15.0,-1.4,-1.0
COc1ccc(NC(=O)C2CCN(S(=O)(=O)c3ccc(N4CCCC4=O)cc3)CC2)c(OC)c1,-3.2,2.1,1.7,-12.1,1.9,-2.6
CN(C)c1ccc(C=c2c3ccccc3n3c2c2c([n+]3C)CCCC2)cc1,0.7,-1.3,0.2,10.9,2.0,-5.5
CCOC(=O)c1cnc(SCCc2ccccc2)nc1N,3.4,34.8*,-2.9,2.1,-6.7,-4.8
COc1cccc(C(C(=O)NC2CCCC2)N(Cc2ccc(C)cc2)C(=O)c2ccco2)c1OC (stereo not given),28.1*,14.7,1.0,9.6,-3.8,-4.1
Cc1cc(S(=O)(=O)NCc2ccccc2)ccc1OCC(=O)NCc1ccccn1,-9.4,-0.3,4.0,-9.3,29.8*,-2.9
COc1ccccc1C(=O)NNC(=O)C1CC=CCC1 (stereo not given),-2.5,-4.5,1.0,7.8,2.9,1.3
O=C(Nc1ccc([N+](=O)[O-])cc1)Nc1ccc(OC(F)F)c(Cl)c1,-19.4,-12.6,11.1,16.8,32.7*,8.1
Nc1ccccc1SC1CC(=O)N(c2ccc(Cl)c(Cl)c2)C1=O (stereo not given),-14.6,-16.4,14.6,14.5,27.8*,3.1
CC1CCCC(NC(=O)COC(=O)c2ccc([N+](=O)[O-])o2)C1C (stereo not given),-11.3,-2.7,0.5,7.5,20.2,-2.9
CCN1CCN(C(=O)/C=C/c2ccc(OC)cc2)CC1,-0.6,12.4*,1.2,-23.5,4.6,-3.8
CC[C@H](C)Cc1cn([C@@H](CCCCN)C(=O)NCCCCCCCCCCC(=O)N2CCNCC2)nn1,6.7,3.4,0.0,-4.5,2.5,-9.9
CNc1ccc(-c2ccccc2OC)cn1,-6.2,2.8,0.7,-11.3,12.6,-1.7
COC(=O)C(Cc1ccccc1)NC(=O)C12CC3CC(CC(C3)C1)C2 (stereo not given),8.8,21.9*,-0.4,-7.7,-6.3,0.2
COC(=O)c1ccc(N2C(c3ccsc3)=Cc3cc4c(cc3C2CC(=O)c2ccco2)OCO4)cc1 (stereo not given),-9.6,-13.5,-1.2,30.1*,0.6,-7.1
CCN(C(=O)CSc1nncs1)c1c(N)n(Cc2ccccc2)c(=O)[nH]c1=O,28.9*,1.9,0.6,-17.1,-7.2,-1.7
CCOC(=O)Nc1ccc2c(c1)N(C(=O)C(C)N1CCCC1)c1ccccc1CC2 (stereo not given),-24.2,-15.7,1.0,60.0*,23.9,-6.8
C=CCC[C@@H](Cc1ccc(F)cc1)C(=O)OC[C@H]1CCCN1C(=O)[C@@H](CC=C)CC(=O)N[C@H](CO)Cc1ccccc1,-19.2,-11.2,18.7,31.1*,6.3,3.0
CC(=O)c1ccc(NC(=S)NC(C)c2ccc(Cl)cc2Cl)cc1 (stereo not given),-15.2,-7.6,24.4,14.4,29.1*,14.3
CC(O)Cc1cn([C@@H](CCCCN)C(=O)N2CCNCC2)nn1 (stereo not given in full),6.4,0.8,0.5,-9.4,9.3,2.6
Cn1nc(C(=O)Nc2cccc(C(=O)NC3CC3)c2)c2ccccc2c1=O,8.0,-0.6,3.1,-3.4,-10.4,3.8

# Compound activity from PubChem.
